Measurements: ChEMBL document CHEMBL2429828, “Discovery of thiazolyl-phthalazinone acetamides as potent glucose uptake activators via high-throughput screening” (Bioorg Med Chem Lett, 2013)
Calls of active or inactive are those of the source. The rule behind the calls is not given here.

Tests used:
[1] = system: L6; test: Induction of glucose uptake in rat L6 cells pulsed with C14-deoxy glucose after 24 hrs in presence of insulin; type: functional, cell-based; conditions: L6, 24 h
Procedure, shortened: (§1)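 L6 rat skeletal muscle cells grown in MEM alpha with 10% serum, differentiated at confluence in 2% serum, then serum-starved. Treated overnight; after 24 h, pulsed 10 min with 14C-deoxyglucose in presence of insulin. Uptake read by scintillation after lysis with Microscint PS.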

[2] = system: L6; test: Induction of glucose uptake in rat L6 cells pulsed with C14-deoxy glucose at 10 uM after 24 hrs in presence of insulin relative to control; type: functional; procedure, shortened: as §1
[3] = target: T1, Peroxisome proliferator-activated receptor gamma (Homo sapiens) (UniProt P37231); test: Transactivation of GAL4 DNA binding domain-fused human PPAR-gamma ligand binding domain transfected in African green monkey CV1 cells after 24 hrs by luciferase reporter gene assay; type: cell-based; conditions: CV-1
T1 sequence (whole entry): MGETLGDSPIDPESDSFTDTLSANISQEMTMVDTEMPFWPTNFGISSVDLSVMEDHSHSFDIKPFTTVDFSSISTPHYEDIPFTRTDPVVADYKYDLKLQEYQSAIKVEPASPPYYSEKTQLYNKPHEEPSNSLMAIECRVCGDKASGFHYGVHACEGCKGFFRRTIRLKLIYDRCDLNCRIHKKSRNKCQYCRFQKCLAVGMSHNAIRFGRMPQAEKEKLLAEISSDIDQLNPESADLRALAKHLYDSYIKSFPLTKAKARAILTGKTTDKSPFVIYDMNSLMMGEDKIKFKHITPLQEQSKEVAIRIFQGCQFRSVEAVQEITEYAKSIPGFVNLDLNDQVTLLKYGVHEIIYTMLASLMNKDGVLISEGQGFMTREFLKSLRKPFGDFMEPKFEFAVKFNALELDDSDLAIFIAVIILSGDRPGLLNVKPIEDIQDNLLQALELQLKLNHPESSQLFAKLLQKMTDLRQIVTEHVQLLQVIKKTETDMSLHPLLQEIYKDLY
Procedure, shortened: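 CV-1 cells seeded at 25,000 cells/well, incubated overnight, then transiently co-transfected (Lipofectamine 2000) with Gal4-element luciferase reporter and GAL4 DBD–PPAR-γ LBD plasmid. Compounds added 6 h post-transfection for 24 h, then luminescence read. Values expressed as % of 1 µM rosiglitazone response (set as 100%). Triplicates, repeated twice.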

Structure (SMILES): Cc1sc(NC(=O)Cc2nn(C)c(=O)c3ccccc23)nc1-c1ccc(Br)cc1
- EC50 [1]: 3 nM
- fold change (FC) [2]: 3.4

Structure (SMILES): Cn1nc(CC(=O)Nc2nc(-c3ccccc3)c(C(=O)O)s2)c2ccccc2c1=O
- fold change (FC) [2]: 1.3

Structure (SMILES): Cn1nc(CC(=O)Nc2nc(-c3ccc(Cl)cc3)cs2)c2ccccc2c1=O
- fold change (FC) [2]: 3.4

Structure (SMILES): Cn1nc(CC(=O)Nc2ncc(-c3ccccc3)c(=O)[nH]2)c2ccccc2c1=O
- EC50 [1]: 7470 nM
- fold change (FC) [2]: 1.9

Structure (SMILES): CCc1oc(NC(=O)Cc2nn(C)c(=O)c3ccccc23)nc1-c1ccccc1
- fold change (FC) [2]: 1

Structure (SMILES): O=C(Cc1n[nH]c(=O)c2ccccc12)Nc1nc(-c2ccccc2)cs1
- EC50 [1]: 40 nM
- fold change (FC) [2]: 1.8

Structure (SMILES): Cn1nc(CC(=O)Nc2nc(-c3ccc(Br)cc3)cs2)c2ccccc2c1=O
- EC50 [1]: 100 nM
- fold change (FC) [2]: 3.6

Structure (SMILES): CN(C(=O)CCCCC(=O)O)c1nc(-c2ccccc2)cs1
- fold change (FC) [2]: 0.9

Structure (SMILES): O=C(O)CCCCC(=O)Nc1nc(-c2ccccc2)cs1
- Activity [2]: inactive

Structure (SMILES): O=C(Cc1nn(CCO)c(=O)c2ccccc12)Nc1nc(-c2ccccc2)cs1
- fold change (FC) [2]: 0.8

Structure (SMILES): Cn1nc(CC(=O)Nc2ncc(-c3ccccc3)s2)c2ccccc2c1=O
- fold change (FC) [2]: 1.6

Structure (SMILES): Cn1nc(CC(=O)Nc2nccc3ccccc23)c2ccccc2c1=O
- EC50 [1]: 170 nM
- fold change (FC) [2]: 4.9

Structure (SMILES): Nc1nc(-c2ccccc2)cs1
- Activity [2]: inactive

Structure (SMILES): Cn1nc(CC(=O)Nc2nccs2)c2ccccc2c1=O
- EC50 [1]: 120 nM
- fold change (FC) [2]: 1.7

Structure (SMILES): Cn1nc(CC(=O)Nc2nc(-c3ccc(F)cc3)cs2)c2ccccc2c1=O
- fold change (FC) [2]: 2.7

Structure (SMILES): NNC(=O)Cc1n[nH]c(=O)c2ccccc12
- Activity [2]: inactive

Structure (SMILES): Cn1nc(CC(=O)NCc2n[nH]c(=O)c3ccccc23)c2ccccc2c1=O
- fold change (FC) [2]: 0.8

Structure (SMILES): O=C(Cc1n[nH]c(=O)c2ccccc12)NNC(=O)c1nc(-c2ccccc2)cs1
- fold change (FC) [2]: 0.9

Structure (SMILES): Cn1nc(CC(=O)NC23CC4CC(CC(O)(C4)C2)C3)c2ccccc2c1=O
- fold change (FC) [2]: 0.7

Structure (SMILES): Cc1sc(NC(=O)Cc2nn(C)c(=O)c3ccccc23)nc1-c1ccccc1
- EC50 [1]: 10 nM
- fold change (FC) [2]: 3.4

Structure (SMILES): Cn1nc(CC(=O)Nc2nccc(=O)[nH]2)c2ccccc2c1=O
- fold change (FC) [2]: 1.2

Structure (SMILES): CCOC(=O)CN(C(=O)Cc1nn(C)c(=O)c2ccccc12)c1nc(-c2ccccc2)cs1
- EC50 [1]: 280 nM
- fold change (FC) [2]: 1.9

Structure (SMILES): CCOC(=O)Cc1nn(CC(=O)c2ccccc2)c(=O)c2ccccc12
- fold change (FC) [2]: 1.1

Structure (SMILES): COc1ccc(-c2nc(NC(=O)Cc3nn(C)c(=O)c4ccccc34)sc2C)cc1
- Activity [3]: 1%
- EC50 [1]: 9 nM
- fold change (FC) [2]: 2.9

Structure (SMILES): Cn1nc(CC(=O)Nc2ccc(Cl)c(C(F)(F)F)c2)c2ccccc2c1=O
- EC50 [1]: 2560 nM
- fold change (FC) [2]: 2

Structure (SMILES): CCOC(=O)c1sc(NC(=O)Cc2nn(C)c(=O)c3ccccc23)nc1-c1ccccc1
- fold change (FC) [2]: 1.3

Structure (SMILES): Cn1nc(CC(=O)Nc2nc(-c3ccccc3)cs2)c2ccccc2c1=O
- Activity [3]: 0.3%
- EC50 [1]: 70 nM
- fold change (FC) [2]: 1.8

Structure (SMILES): CN(C(=O)Cc1nn(C)c(=O)c2ccccc12)c1nc(-c2ccccc2)cs1
- EC50 [1]: 5960 nM
- fold change (FC) [2]: 1.8

Structure (SMILES): CCOC(=O)Cc1nnc(O)c2ccccc12
- Activity [2]: inactive

Structure (SMILES): Cn1nc(CC(=O)Nc2cc(-c3ccc(F)cc3)on2)c2ccccc2c1=O
- fold change (FC) [2]: 1.3

Structure (SMILES): O=C(O)Cc1nnc(O)c2ccccc12
- Activity [2]: inactive

Structure (SMILES): Cn1nc(CC(=O)Nc2nc(-c3ccc(C(F)(F)F)cc3)cs2)c2ccccc2c1=O
- fold change (FC) [2]: 3.2

Structure (SMILES): CCOC(=O)c1sc(NC(=O)Cc2nn(C)c(=O)c3ccccc23)nc1C
- EC50 [1]: 40 nM
- fold change (FC) [2]: 0.9

Structure (SMILES): Cn1nc(CC(=O)Nc2nc(-c3ccccc3O)cs2)c2ccccc2c1=O
- fold change (FC) [2]: 1.3

Structure (SMILES): CN(CCOc1ccc(CC2SC(=O)NC2=O)cc1)c1ccccn1 (centres undefined) [ROSIGLITAZONE]
- EC50 [1]: 4490 nM
- fold change (FC) [2]: 1.8

Structure (SMILES): COc1ccc2c(oc3ccccc32)c1NC(=O)Cc1nn(C)c(=O)c2ccccc12
- fold change (FC) [2]: 1.3

Structure (SMILES): COC(=O)CCCCC(=O)N(C)c1nc(-c2ccccc2)cs1
- fold change (FC) [2]: 1.2

Structure (SMILES): O=C(O)Cc1nn(CC(=O)c2ccccc2)c(=O)c2ccccc12
- fold change (FC) [2]: 0.9
